# Rows were chosen to be rich in hits. Some 1.9% of all compounds tested hit in one or more screens of this group.
# PGC1a acetyl inh: lowers PGC1a acetylation signal in U2OS cells. AlphaScreen anti-acetyl-lysine; with virally co-expressed GCN5 acetyltransferase. inhibition, % at 15.6 µM. 350,000 tested, 0.17% active. AID 651687;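 active = every replicate shows inhibition of at least 40%; inconclusive = mean inhibition at least 40% but some replicate below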;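 note: 0% = neutral control wells and 100% = positive control wells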
# XiGFP reactiv: activators of X-chromosome reactivation in mouse fibroblasts. XiGFP mouse fibroblasts, % GFP-positive cells imaging, 3 d; cells co-treated with 5-aza-dC sensitizer; scaled so ellipticine positive control = 100%. activation, % at 7.58 µM. 360,000 tested, 0.055% active. AID 743238;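 active = mean normalized replicate activation at least 10% and every replicate at or above 10%; inconclusive = only one of the two criteria met; inactive = mean below 10% and not all replicates reach 10%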;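 note: 0% = median of on-plate neutral control wells and 100% = ellipticine 6 µM median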
#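 material = 68-5-11 XiGFP fibroblast line | medium = DMEM plus 5-aza-dC sensitizer | schedule = 3 days compound exposure | benchmarks = positive control ellipticine, 6 µM final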
# Cneo AK release: Cryptococcus neoformans lysis via adenylate kinase release | C. neoformans lysis, adenylate kinase release luminescence, 4 h; normalised: neutral wells 0, clomiphene wells 100 | lysis activity, % at 15 µM | 360,000 tested, 0.2% active;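 active = mean lysis activity across replicates of at least 80%, whatever share of replicates individually reach that level; inactive = mean lysis activity below 80%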
#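 Test system: log-phase Cryptococcus neoformans yeast cells; Quantity: yeast cell density of 5 × 10^6 cells/mL; Buffer or medium: YPD; Doses: single compound concentration per well; Timing: 4 h at 37 °C static, read 1 h later; Measured by: AK luminescence; Read-out basis: lysis from increased AK signal; Control set: Clomiphene as positive control.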
# FN deposit inh: fibronectin deposition inhibition; AH1F fibroblasts, Alexa488-fibronectin deposition fluorescence, overnight; inhibition, % at 12.6 µM; 350,000 tested, 0.086% active; AID 743247;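 active = mean inhibition across replicates of 30% or more, regardless of how many single replicates reach that level; inconclusive = mean under 30% yet at least half of replicates reach 30%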;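 note: positive control wells lacked labelled fibronectin entirely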
#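 Assay system: AH1F fibroblast monolayer, labelled fibronectin deposition. Amount: 10000 cells per well. Also added: labelled fibronectin 24 nM. Compound: single-point pinned compound. Incubation: cell attachment 1 h, compound and FN exposure overnight. Detection: fluorescence after three HBSS washes, excitation 485 nm, emission 525 nm. Read-out: inhibition of fibronectin deposition signal.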
# DENV2 CPE: DENV2-induced cell death inhibition | CPE inhibition, % at 9.99 µM | DENV2-infected cells, cytopathic effect rescue, plate reader | 350,000 tested, 1.7% active; in the data active = CPE inhibition above about 20%, passing the limit was not always enough; inconclusive = no clear call, values can overlap the other calls; tested in BHK-21 cells;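 note: 0% = median of neutral control wells and 100% = median of positive control wells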
# CFTR F508del cor: correctors of CFTR F508del function in bronchial epithelial cells; CFBE cells, YFP halide quenching; stimulated with forskolin plus potentiator P3; % fluorescence drop versus neutral controls; activity (quench increase), % at 7.58 µM; 350,000 tested, 0.36% active;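 active = mean added fluorescence quench of at least 8% versus neutral control, with both replicates also reaching 8%; inconclusive = only one of the mean or replicate conditions met; inactive = mean below 8% and not both replicates reaching 8%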;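 note: cells transiently co-express mutant CFTR-F508del with the halide-sensitive YFP; corrector assay measuring rescue of mutant channel to the surface after 24 h compound exposure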
# Active calls of the source: *; ? = inconclusive; . = no result given; ! = not active in a repeat.
SMILES,PGC1a acetyl inh,XiGFP reactiv,Cneo AK release,FN deposit inh,DENV2 CPE,CFTR F508del cor
CN1C(=O)c2cc(NC(=O)Cc3ccccc3)ccc2OC[C@H]2O[C@@H](CC(=O)NCc3ccc(Cl)cc3)CC[C@@H]21,0,0,.,5,.,2
c1cc(-c2ccc(C3[C@H]4CNC[C@@H]3N4CC3CCOCC3)cc2)ccn1 (stereo partly drawn),8,0,.,0,13,0
O=C(C1CCCCC1)N1CC2(C1)[C@@H](c1ccccc1)[C@@H](CO)N2CC1CCCC1,8,0,.,6,69*,0
CC(C)(C)C(=O)Nc1ccc(S(=O)(=O)NC2=NCCCCC2)cc1,-1,0,-2,-1,8,15*
CNC[C@@H]1Oc2ccc(NC(=O)C3CC3)cc2C(=O)N([C@@H](C)CO)C[C@H]1C,-8,2,0,.,-10,-1
COc1ccc(CCNc2ncnc3c2oc2ccccc23)cc1OC,-2,.,-16,.,.,9.3*
COc1ccc(NC(=O)N(C)C[C@H]2Oc3ccc(NC(=O)NC4CCCCC4)cc3C(=O)N([C@@H](C)CO)C[C@@H]2C)cc1,-7,0,-4,.,46*,-3
C[C@@H]1CCCCO[C@H](CN(C)C(=O)NC2CCCCC2)[C@H](C)CN([C@@H](C)CO)C(=O)c2cc(NC(=O)NC3CCCCC3)ccc2O1,-13,0,-1,-15,3,3
CO[C@H]1CN(C)C(=O)c2cc(NC(=O)C3CC3)ccc2OC[C@@H](C)N(C(=O)c2cnccn2)C[C@H]1C,-3,0,51,-7,-11,-2
COc1cc(CN2CC3(CCN(S(=O)(=O)c4cccc(F)c4)CC3)c3c([nH]c4cc(OC)ccc34)[C@@H]2CO)cc(OC)c1,-3,0,.,.,15,-1
O=C(C1CCC1)N1CC2(C1)[C@@H](c1ccccc1)[C@@H](CO)N2Cc1cncnc1,.,0,.,0,2,1
O=C(NC[C@@H]1N[C@@H](CO)[C@H]1c1ccccc1)C1CC1,1,0,0,.,2,0
C=Cc1ccc(Cn2c(C)c(C(=O)NCc3cccc(C(F)(F)F)c3)sc2=O)cc1,.,0,0,-1,57*,-1
C[C@@H]1CN([C@@H](C)CO)C(=O)c2cccc(NC(=O)Nc3cccc4ccccc34)c2O[C@H]1CN(C)S(=O)(=O)c1cn(C)cn1,.,-1,.,-4,.,.
Cc1ccc(S(=O)(=O)Nc2ccccc2C(=O)NCc2cccnc2)cc1,91*,0,.,2,5,-2
Cc1ccc(CN(C)c2ccc(S(=O)(=O)N3CCCC3)cn2)cc1,2,0,3,7,25*,1
O=C(/C=C/c1ccco1)NC(=S)Nc1nc(-c2ccc3ccccc3c2)cs1,-2,0,-3,-5,.,12*
CN1CCN(S(=O)(=O)c2cccc(C(=O)Nc3cc(Cl)ccc3N3CCOCC3)c2)CC1,4,1,1,5,2,5
CCS(=O)(=O)NCC[C@@H]1CC[C@@H](NC(=O)Cc2ccccn2)[C@@H](CO)O1,17,0,-4,-14,2,-2
C[C@@H]1CN([C@H](C)CO)C(=O)c2cccc(NC(=O)Nc3cccc4ccccc34)c2O[C@H]1CN(C)C(=O)Nc1cccc2ccccc12,.,0,1,.,3,2
C[C@@H]1CN([C@H](C)CO)C(=O)Cc2cc(NS(=O)(=O)c3cn(C)cn3)ccc2O[C@@H]1CN(C)Cc1ccccc1,.,0,6,.,-5,1
COCCNC(=O)C[C@H]1C=C[C@H](NS(=O)(=O)c2ccc(C)cc2)[C@@H](CO)O1,1,0,105*,-1,.,2
C[C@@H]1CN([C@H](C)CO)C(=O)Cc2cc(NS(=O)(=O)c3cn(C)cn3)ccc2O[C@@H]1CN(C)CC1CCCCC1,-4,0,1,.,34*,0
O=C(c1ccccc1F)N1CC[C@@H]2[C@H](CO)Nc3ccc(C#Cc4ccccc4F)cc3[C@@H]21,-1,0,-8,2,62*,-1
CCOC(=O)N1CCN(C(=O)C2CCC(=O)N2C(C)C)CC1 (stereo not drawn),-28,.,-2,7,.,.
SMILES,PGC1a acetyl inh,XiGFP reactiv,Cneo AK release,FN deposit inh,DENV2 CPE,CFTR F508del cor
O=S(=O)(c1ccccc1)N1[C@@H]2CNC[C@H]1C2c1ccc(-c2cccc(F)c2)cc1 (stereo partly drawn),-18,0,.,-5,2,1
C[C@H]1CN([C@@H](C)CO)C(=O)Cc2cc(NS(C)(=O)=O)ccc2O[C@@H]1CN(C)Cc1ccc(Cl)c(Cl)c1,-3,0,112*!,-1,-13,-2
O=C1N[C@H](c2ccccc2)COCc2cnnn2CC[C@@H]1Cc1ccc(-c2ccccc2)cc1,.,0,.,-3,.,.
COc1ccc(C2c3ccc4ccccc4c3Oc3ncn(CCCO)c(=N)c32)cc1OC (stereo not drawn),.,0,.,24,11,15*
CC(C)N1CCc2c(sc(NC(=O)c3ccc([N+](=O)[O-])o3)c2C(N)=O)C1,.,1,-3,18,-3,15*
CN(C)CCNC(=O)c1cccc2nc3cccc(F)c3nc12,.,0,.,-5,-7,9.2*
CN(C)CC(=O)N1CC[C@H]2[C@@H]1c1cc(-c3ccccc3F)ccc1N(C)[C@H]2CO,-4,0,39,5,22*,-1
C[C@@H]1CN([C@@H](C)CO)C(=O)CCCn2nncc2CO[C@@H]1CN(C)CC1CCCCC1,5,0,1,7,59*,1
CCCN(C)C[C@@H]1OCCCC[C@H](C)Oc2ccc(N(C)C)cc2C(=O)N([C@H](C)CO)C[C@@H]1C,-11,0,6,.,69*,1
Cc1ccc(NC(=O)c2ccc(S(=O)(=O)N3CCCCC3)cc2)cc1,5,.,6,11,.,.
COc1cc(NC(=O)c2nccn2C)cc(C(=O)Nc2cccc(C(F)(F)F)c2)c1,.,1,0,5,110*!,0

# Compound activity deposited in PubChem by Broad Institute.
